pKi: −log10 of the molar value.
Assays:
[1] = target: T1, Alpha-1D adrenergic receptor (Homo sapiens, UniProt P25100); test: Binding affinity towards cloned human alpha-1D adrenergic receptor was determined using [125]-HEAT as radioligand
T1 sequence (P25100 whole entry): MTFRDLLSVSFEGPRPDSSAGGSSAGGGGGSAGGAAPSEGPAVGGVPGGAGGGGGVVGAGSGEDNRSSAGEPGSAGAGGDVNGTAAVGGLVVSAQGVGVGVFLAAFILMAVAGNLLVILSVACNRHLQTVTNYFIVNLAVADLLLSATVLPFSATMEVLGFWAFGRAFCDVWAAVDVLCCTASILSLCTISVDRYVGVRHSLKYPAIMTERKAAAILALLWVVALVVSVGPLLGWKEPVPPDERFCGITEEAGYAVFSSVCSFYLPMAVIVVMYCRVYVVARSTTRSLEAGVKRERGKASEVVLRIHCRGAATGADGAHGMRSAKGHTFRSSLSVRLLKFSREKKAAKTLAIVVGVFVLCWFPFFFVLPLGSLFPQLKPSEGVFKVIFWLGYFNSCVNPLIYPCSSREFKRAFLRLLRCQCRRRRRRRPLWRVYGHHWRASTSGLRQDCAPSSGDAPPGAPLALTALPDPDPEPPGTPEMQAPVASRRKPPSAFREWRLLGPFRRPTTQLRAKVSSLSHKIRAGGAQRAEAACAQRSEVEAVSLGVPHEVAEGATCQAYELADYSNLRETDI
Procedure, shortened: (§1)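 Human α1a, α1b and α1d cDNAs transiently expressed in COS-1 cells (DEAE-dextran); membranes harvested 72 h post-transfection. Competition versus 50 pM [125I]HEAT (final), 0.1 pM–10 μM test compound in half-log steps, in TNE buffer pH 7.4. Membrane protein 0.1 μg (α1a, α1b) or 2.6 μg (α1d); 1 h at 25 °C. Filtration, scintillation counting; Ki = IC50/(1 + [L]/Kd). Ratios are subtype Ki over α1a Ki.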

[2] = target: T2, Alpha-2C adrenergic receptor (Homo sapiens) (UniProt P18825); test: Compound at 1 uM was tested for the inhibition of radioligand [3H]MK-912 binding to recombinant human alpha-2C adrenergic receptor
T2 sequence (whole entry): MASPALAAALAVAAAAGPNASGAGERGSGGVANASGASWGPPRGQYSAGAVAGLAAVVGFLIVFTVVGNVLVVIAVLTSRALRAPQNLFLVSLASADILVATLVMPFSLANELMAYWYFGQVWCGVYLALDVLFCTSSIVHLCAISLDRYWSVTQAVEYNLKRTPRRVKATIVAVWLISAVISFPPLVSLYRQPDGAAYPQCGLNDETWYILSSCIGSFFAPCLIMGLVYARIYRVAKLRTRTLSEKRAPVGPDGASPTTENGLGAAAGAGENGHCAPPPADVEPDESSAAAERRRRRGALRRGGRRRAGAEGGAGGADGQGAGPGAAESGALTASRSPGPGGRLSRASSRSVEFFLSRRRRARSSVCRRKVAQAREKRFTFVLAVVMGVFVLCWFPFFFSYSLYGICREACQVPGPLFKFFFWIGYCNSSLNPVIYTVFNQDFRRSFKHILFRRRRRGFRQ
Procedure, shortened: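 Recombinant human α2a or α2c receptors in CHO cell membranes; [3H]MK912, 60 min at 25 °C in 50 mM Tris-HCl, 150 mM NaCl, 5 mM EDTA, pH 7.4; WB4101 (10 μM) for nonspecific binding. Percent inhibition at 1 μM in duplicate; filtration, scintillation counting.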

D(2) dopamine receptor = D(2) dopamine receptor (Homo sapiens, UniProt P14416); test: Compound at 1 uM was tested for the inhibition of radioligand [3H]spiperone binding to recombinant human Dopamine receptor D2S
D(2) dopamine receptor, sequence (P14416 whole entry): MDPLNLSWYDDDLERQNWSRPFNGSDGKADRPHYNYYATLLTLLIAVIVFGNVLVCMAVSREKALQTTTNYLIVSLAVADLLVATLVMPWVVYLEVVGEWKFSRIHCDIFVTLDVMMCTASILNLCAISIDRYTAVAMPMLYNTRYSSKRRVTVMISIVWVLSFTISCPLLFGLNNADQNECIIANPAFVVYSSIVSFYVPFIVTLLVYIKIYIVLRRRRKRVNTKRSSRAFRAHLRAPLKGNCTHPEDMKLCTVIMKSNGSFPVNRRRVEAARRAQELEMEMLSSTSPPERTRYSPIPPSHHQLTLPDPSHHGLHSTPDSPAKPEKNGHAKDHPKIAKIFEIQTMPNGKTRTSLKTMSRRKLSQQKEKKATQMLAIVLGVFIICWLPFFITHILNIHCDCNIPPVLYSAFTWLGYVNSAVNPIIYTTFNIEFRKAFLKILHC
Procedure, shortened: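 Human D2S in CHO membranes; [3H]spiperone, 37 °C for 120 min in 50 mM Tris-HCl, 150 mM NaCl, 5 mM EDTA, pH 7.4; 10 μM haloperidol for nonspecific binding. Percent inhibition at 1 μM, duplicate; filtration, scintillation counting.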

[3] = target: T3, D(4) dopamine receptor (Homo sapiens) (UniProt P21917); test: Compound at 1 uM was tested for the inhibition of radioligand [3H]spiperone binding to recombinant human Dopamine receptor D4.7
T3 sequence (whole entry): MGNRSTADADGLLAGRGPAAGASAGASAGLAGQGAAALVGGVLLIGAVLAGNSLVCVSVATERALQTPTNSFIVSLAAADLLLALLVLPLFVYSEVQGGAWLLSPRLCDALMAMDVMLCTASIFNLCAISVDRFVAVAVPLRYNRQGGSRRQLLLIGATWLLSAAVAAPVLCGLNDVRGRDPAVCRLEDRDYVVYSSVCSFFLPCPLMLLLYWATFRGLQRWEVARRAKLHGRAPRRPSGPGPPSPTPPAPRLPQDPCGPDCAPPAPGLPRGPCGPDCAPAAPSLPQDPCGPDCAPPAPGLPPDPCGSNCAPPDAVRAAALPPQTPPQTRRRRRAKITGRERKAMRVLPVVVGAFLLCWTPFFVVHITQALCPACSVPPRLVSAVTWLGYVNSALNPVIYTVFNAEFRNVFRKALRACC
Procedure, shortened: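 Recombinant human D4.7 in CHO cell membranes; [3H]spiperone for 120 min at 25 °C, pH 7.4 Tris-HCl/NaCl/EDTA; haloperidol (10 μM) for nonspecific binding. Compound at 1 μM, percent inhibition determined in duplicate; filtration, scintillation counting.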

[4] = target: Serotonin 1 (5-HT1) receptor (Rattus norvegicus) (UniProt P28564+P30940+P19327+P28565); test: Compound at 1 uM was tested for the inhibition of radioligand [3H]5-HT binding to 5-hydroxytryptamine 1 receptor in rat cerebral cortex; assay type: tissue-based
Procedure, shortened: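 Rat cerebral cortex membranes; [3H]5-HT, 10 min at 37 °C, Tris-HCl/NaCl/EDTA buffer pH 7.4; 10 μM 5-HT for nonspecific binding. Filtered, washed three to four times, scintillation counted. Percent inhibition at 1 μM test compound, in duplicate.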

[5] = target: T4, Alpha-1A adrenergic receptor (Homo sapiens, UniProt P35348); test: Binding affinity towards cloned human alpha-1A adrenergic receptor was determined using [125]-HEAT as radioligand
T4 sequence (P35348 whole entry): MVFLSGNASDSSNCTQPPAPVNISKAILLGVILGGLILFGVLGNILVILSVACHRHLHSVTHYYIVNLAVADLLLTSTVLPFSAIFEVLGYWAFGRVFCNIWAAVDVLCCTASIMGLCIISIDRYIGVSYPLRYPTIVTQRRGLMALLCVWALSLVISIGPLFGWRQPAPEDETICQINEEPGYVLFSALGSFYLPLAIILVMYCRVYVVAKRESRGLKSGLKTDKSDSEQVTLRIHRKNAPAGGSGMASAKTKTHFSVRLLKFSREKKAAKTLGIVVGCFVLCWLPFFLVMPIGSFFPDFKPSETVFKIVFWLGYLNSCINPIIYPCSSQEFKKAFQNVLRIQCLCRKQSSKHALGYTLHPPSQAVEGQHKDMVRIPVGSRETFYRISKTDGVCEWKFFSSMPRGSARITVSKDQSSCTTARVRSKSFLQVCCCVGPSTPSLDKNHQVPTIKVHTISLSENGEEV

[6] = target: Adrenergic receptors; alpha-1 A & B (Homo sapiens) (UniProt P35348+P35368); test: Ratio of binding affinity towards Alpha1b to Alpha-1A; assay type: protein assay; procedure, shortened: as §1

| SMILES | pKi [1] | inhibition [2] | inhibition (D(2) dopamine receptor) | inhibition [3] | inhibition [4] | pKi [5] | Ratio [6] |
| --- | --- | --- | --- | --- | --- | --- | --- |
| CCOc1ccccc1OCCN[C@H](C)Cc1ccc(OC)c(S(N)(=O)=O)c1 [TAMSULOSIN] | 9.74 | 41% | 73% | 21% | 62% |  |  |
| Cc1ccc(N2C(=O)c3ccc(C(=O)NC[C@H](O)CN4CCN(c5ccccc5OC(C)C)CC4)cc3C2=O)cc1 | 7.27 | 14% | 70% |  | 64% | 9.54 | > 5690 |
| COc1ccc(N2C(=O)c3ccc(C(=O)NCCCN4CCN(c5ccccc5OC(C)C)CC4)cc3C2=O)cc1 | 7.80 | 76% | 87% | 32% | 90% | 9.96 | 3280 |
| Cc1ccc(N2C(=O)c3ccc(C(=O)NCCCN4CCN(c5ccccc5OC(C)C)CC4)cc3C2=O)cc1 | 7.43 | 83% | 94% | 20% | 69% | 9.80 | > 12500 |
| CC(C)Oc1ccccc1N1CCN(CCCNC(=O)c2ccc3c(c2)C(=O)N(c2cccc(F)c2)C3=O)CC1 | 7.66 | 86% | 90% | 69% | 88% | 9.39 | 1180 |
| CC(C)Oc1ccccc1N1CCN(C[C@@H](O)CNC(=O)c2ccc3c(c2)C(=O)N(c2cccc(F)c2)C3=O)CC1 | 6.72 | 8% | 51% | 43% | 49% | 8.99 | > 1960 |
| CC(C)Oc1ccccc1N1CCN(C[C@@H](O)CNC(=O)c2ccc3c(c2)C(=O)N(c2ccc(N(C)C)cc2)C3=O)CC1 | 7.28 | 11% | 71% | 50% | 66% | 9.48 | > 6060 |

From ChEMBL document CHEMBL1133729, “Design, synthesis, and structure-activity relationships of phthalimide-phenylpiperazines: a novel series of potent and selective alpha(1)(a)-adrenergic receptor antagonists” (J Med Chem, 2000)
